Experimental data as given in ChEMBL document CHEMBL1649278, “Characterization of a new metallo-beta-lactamase gene, bla(NDM-1), and a novel erythromycin esterase gene carried on a unique genetic structure in Klebsiella pneumoniae sequence type 14 from India” (2009).
Converted amounts (≈) assume the structure as drawn.

Columns and labels:
Klebsiella pneumoniae [1] = test: Antibacterial activity against Klebsiella pneumoniae 05-560 by Etest method; assay type: functional
Escherichia coli [2] = test: Antibacterial activity against Escherichia coli TOP10 by Etest method; assay type: functional
Escherichia coli [3] = test: Antibacterial activity against Escherichia coli TOP10 harboring beta-lactamase NDM-1 by Etest method; assay type: functional
In short: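 Fragments from BamHI, EcoRI or HindIII digests of K. pneumoniae 05-506 DNA were cloned into vector pK18 and electroporated into E. coli TOP10. Transformants were selected on LB agar with X-gal (30 μg/ml), ceftazidime (6 μg/ml) and kanamycin (25 μg/ml). Susceptibility read by Etest.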

Escherichia coli [4] = test: Antibacterial activity against Escherichia coli J53 by Etest method; assay type: functional
Escherichia coli [5] = test: Antibacterial activity against Escherichia coli J53 harboring beta-lactamase NDM-1 by Etest method; assay type: functional
In short: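 Transconjugant of E. coli J53 recipient, mated with donor on blood agar without selection for 18 h. Selected on MacConkey agar with sodium azide (100 μg/ml) plus ceftazidime (8 μg/ml). Transfer confirmed by indole test and PCR for the MBL gene. Susceptibility read by Etest.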

Escherichia coli [6] = test: Antibacterial activity against Escherichia coli NF-NDM-1 by Etest method; assay type: functional
[7] = tested on: CC(=O)OCC1=C(C(=O)O)N2C(=O)[C@@H](NC(=O)Cc3cccs3)[C@H]2SC1; test: (§1) Activity of Klebsiella pneumoniae 05-560 beta-lactamase VIM2 by spectrophotometry
[8] = tested on: CC(C)(O/N=C(\C(=O)N[C@@H]1C(=O)N2C(C(=O)[O-])=C(C[n+]3ccccc3)CS[C@H]12)c1csc(N)n1)C(=O)O; test: as §1
[9] = tested on: CC1(C)S[C@@H]2[C@H](NC(=O)Cc3ccccc3)C(=O)N2[C@H]1C(=O)O; test: as §1
[10] = tested on: CCN1CCN(C(=O)N[C@@H](C(=O)N[C@@H]2C(=O)N3[C@@H]2SC(C)(C)[C@@H]3C(=O)O)c2ccccc2)C(=O)C1=O; test: as §1
[11] = tested on: CO/N=C(\C(=O)N[C@@H]1C(=O)N2C(C(=O)O)=C(COC(C)=O)CS[C@H]12)c1csc(N)n1; test: as §1
[12] = tested on: CO[C@@]1(NC(=O)Cc2cccs2)C(=O)N2C(C(=O)O)=C(COC(N)=O)CS[C@@H]21; test: as §1
[13] = tested on: CC(=O)OCC1=C(C(=O)O)N2C(=O)[C@@H](NC(=O)Cc3cccs3)[C@H]2SC1; test: (§2) Ratio of Kcat to Km for Klebsiella pneumoniae 05-560 beta-lactamase VIM2
[14] = tested on: CC(C)(O/N=C(\C(=O)N[C@@H]1C(=O)N2C(C(=O)[O-])=C(C[n+]3ccccc3)CS[C@H]12)c1csc(N)n1)C(=O)O; test: as §2
[15] = tested on: CC1(C)S[C@@H]2[C@H](NC(=O)Cc3ccccc3)C(=O)N2[C@H]1C(=O)O; test: as §2
[16] = tested on: CCN1CCN(C(=O)N[C@@H](C(=O)N[C@@H]2C(=O)N3[C@@H]2SC(C)(C)[C@@H]3C(=O)O)c2ccccc2)C(=O)C1=O; test: as §2
[17] = tested on: CO/N=C(\C(=O)N[C@@H]1C(=O)N2C(C(=O)O)=C(COC(C)=O)CS[C@H]12)c1csc(N)n1; test: as §2
Klebsiella pneumoniae [18] = test: Activity of Klebsiella pneumoniae 05-560 beta-lactamase IMP1 by spectrophotometry
Klebsiella pneumoniae [19] = test: Ratio of Kcat to Km for Klebsiella pneumoniae 05-560 beta-lactamase IMP1

Compound | MIC (Klebsiella pneumoniae [1]) | MIC (Escherichia coli [2]) | MIC (Escherichia coli [3]) | MIC (Escherichia coli [4]) | MIC (Escherichia coli [5]) | MIC (Escherichia coli [6]) | Km (Klebsiella pneumoniae [18]) | kcat (Klebsiella pneumoniae [18]) | kcat/Km (Klebsiella pneumoniae [19]) | further results
COLISTIN | 0.75 µg/mL | 0.38 µg/mL | 0.38 µg/mL | 0.25 µg/mL | 0.25 µg/mL | 0.25 µg/mL | – | – | – | –
Metallo-beta-lactamase VIM-2 (Klebsiella pneumoniae) (from UniProt Q3Y6Q3) | – | – | – | – | – | – | – | – | – | Km [7]: 44 µM; kcat [7]: 57 s⁻¹; Km [8]: 98 µM; kcat [8]: 89 s⁻¹; Km [9]: 49 µM; kcat [9]: 56 s⁻¹; Km [10]: 72 µM; kcat [10]: 33 s⁻¹; Km [11]: 32 µM; Km [12]: 24 µM; kcat [12]: 3 s⁻¹; kcat/Km [13]: 1.28e+06 M⁻¹ s⁻¹; kcat/Km [14]: 900000 M⁻¹ s⁻¹; kcat/Km [15]: 1.14e+06 M⁻¹ s⁻¹; kcat/Km [16]: 450000 M⁻¹ s⁻¹; kcat/Km [17]: 860000 M⁻¹ s⁻¹
CC1(C)S[C@@H]2[C@H](NC(=O)Cc3ccccc3)C(=O)N2[C@H]1C(=O)O | – | – | – | – | – | – | 520 µM | 320 s⁻¹ | 620000 M⁻¹ s⁻¹ | –
CO[C@@]1(NC(=O)Cc2cccs2)C(=O)N2C(C(=O)O)=C(COC(N)=O)CS[C@@H]21 [CEFOXITIN] | > 256 µg/mL | 4 µg/mL (≈ 9.36 µM) | > 256 µg/mL | 2 µg/mL (≈ 4.68 µM) | > 256 µg/mL | > 256 µg/mL | – | – | 2e+06 M⁻¹ s⁻¹ | –
CO/N=C(\C(=O)N[C@@H]1C(=O)N2C(C(=O)[O-])=C(C[N+]3(C)CCCC3)CS[C@H]12)c1csc(N)n1 | > 256 µg/mL | – | 8 µg/mL (≈ 16.6 µM) | – | 24 µg/mL (≈ 49.9 µM) | 24 µg/mL (≈ 49.9 µM) | 11 µM | 7 s⁻¹ | 660000 M⁻¹ s⁻¹ | –
O=C(O)c1cn(C2CC2)c2cc(N3CCNCC3)c(F)cc2c1=O [CIPROFLOXACIN] | > 256 µg/mL | – | – | 0.032 µg/mL (≈ 0.0966 µM) | 0.047 µg/mL (≈ 0.142 µM) | – | – | – | – | –
C[C@@H](O)[C@H]1C(=O)N2C(C(=O)O)=C(SCCNC=N)C[C@H]12 [IMIPENEM ANHYDROUS] | > 256 µg/mL | 0.094 µg/mL (≈ 0.314 µM) | 12 µg/mL (≈ 40.1 µM) | – | 16 µg/mL (≈ 53.4 µM) | > 32 µg/mL | 39 µM | 46 s⁻¹ | 1.2e+06 M⁻¹ s⁻¹ | –
CC(C)(O/N=C(\C(=O)N[C@@H]1C(=O)N2C(C(=O)[O-])=C(C[n+]3ccccc3)CS[C@H]12)c1csc(N)n1)C(=O)O [CEFTAZIDIME] | > 256 µg/mL | 1 µg/mL (≈ 1.83 µM) | > 256 µg/mL | 0.125 µg/mL (≈ 0.229 µM) | > 256 µg/mL | > 256 µg/mL | 44 µM | 8 s⁻¹ | 180000 M⁻¹ s⁻¹ | –
